This is an account of results in ChEMBL document CHEMBL1921783, “Hypoxia activated prodrugs of a 9-aza-anthrapyrazole derivative that has promising anticancer activity” (J Med Chem, 2011).

Assay [1] deals with MCF7. In words: Cytotoxicity against doxorubicin-resistant human MCF7 cells under hypoxic condition assessed as growth inhibition after 74 hrs by sulforhodamine B assay. The settings on record: MCF7, 74 h. The format is functional, cell-based. The method in brief:
(§1)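 Cells grown in 96-well plates for 74 h across a range of test concentrations; growth measured by sulforhodamine B staining and IC50 taken as 50% inhibition of growth. Hypoxic arm held in an anaerobic chamber flushed with 95% N2/5% CO2; oxic arm in oxygen-rich conditions.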
Background: In SRB staining, fixed cells bind dye roughly in proportion to their protein.

Assay [2] has as its system LoVo. In words: Cytotoxicity against human LoVo cells under hypoxic condition assessed as growth inhibition after 74 hrs by sulforhodamine B assay. Format: functional, cell-based. The method in brief:
as §1

Assay [3] concerns MCF7. Briefly: Cytotoxicity against doxorubicin-sensitive human MCF7 cells under oxic condition assessed as growth inhibition after 74 hrs by sulforhodamine B assay. Format: functional, cell-based. As to conditions: MCF7, 74 h. The method, boiled down: as §1
Assay [4] has as its system MCF7. Briefly: Cytotoxicity against doxorubicin-sensitive human MCF7 cells under hypoxic condition assessed as growth inhibition after 74 hrs by sulforhodamine B assay. The format is functional, cell-based. The settings on record: MCF7, 74 h. The method, boiled down: as §1
For assay [5], the system named is MCF7. In words: Cytotoxicity against doxorubicin-resistant human MCF7 cells under oxic condition assessed as growth inhibition after 74 hrs by sulforhodamine B assay. The format is functional, cell-based. As to conditions: MCF7, 74 h. The method in brief: as §1
For assay [6], the target named is Nucleic Acid. In words: Displacement of ethidium bromide from DNA by fluorometric analysis. The format is nucleic-acid assay. The method, boiled down: (§2)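 Fluorescence read-out of ethidium bromide displacement from DNA; IC50 is concentration reducing ethidium bromide binding by 50%; tested up to 50 μM.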
Assay [7] concerns LoVo. In words: Cytotoxicity against human LoVo cells under oxic condition assessed as growth inhibition after 74 hrs by sulforhodamine B assay. The format is functional, cell-based. The method, boiled down: as §1
Assay [8] concerns the target DNA topoisomerase 2-alpha (Homo sapiens) (UniProt P11388). Briefly: Inhibition of DNA topoisomerase 2-mediated DNA fragmentation at 10 uM pretreated with 1% O2 for 2 hrs measured by gel electrophoresis analysis. The method, boiled down:
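Before the Topo II assay, compound incubated with rat liver S-9 fraction in 1% O2 or normal air for 2 h at 37 °C. Proteins were precipitated with ethanol and the sample centrifuged; the supernatant was then tested for inhibition of Topo II DNA fragmentation by gel electrophoresis.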

For assay [9] the target is unchanged. Briefly: Inhibition of DNA topoisomerase 2-mediated DNA fragmentation at 10 uM by gel electrophoresis analysis. The method in brief: (§3)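 Topo II incubated with DNA and compound; products resolved by gel electrophoresis, with intact DNA as a single band and Topo II fragmentation giving multiple bands.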
Assay [10] has the same target. In words: Inhibition of DNA topoisomerase 2-mediated DNA fragmentation at 50 uM by gel electrophoresis analysis. The method, boiled down: as §3
Assay [11] has as its system Nucleic Acid. In words: Displacement of ethidium bromide from DNA at 50 uM by fluorometric analysis. Format: nucleic-acid assay. The method in brief:
as §2

For assay [12], the system named is Nucleic Acid. In words: Binding affinity to DNA assessed as increase in hypochromicity by UV-spectroscopic analysis without compound pretreatment with CYP450. The format is nucleic-acid assay. The method in brief:
(§4)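 UV absorbance scans of compound recorded with sequentially increasing DNA concentrations; binding judged from hypochromicity and bathochromic shift. CYP450 pretreatment where applicable: incubation with rat liver S-9 fraction in 1% O2, 2 h, 37 °C, proteins precipitated with ethanol, supernatant after centrifugation used.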

In assay [13] the test system is Nucleic Acid. In words: Binding affinity to DNA assessed as bathochromic shift by UV-spectroscopic analysis with compound pretreatment with CYP450. Format: nucleic-acid assay. The method, boiled down:
as §4

Assay [14] concerns Nucleic Acid. Briefly: Binding affinity to DNA assessed as increase in hypochromicity by UV-spectroscopic analysis with compound pretreatment with CYP450. Format: nucleic-acid assay. The method in brief:
as §4

Structures are written as SMILES. Where a name gives a salt, the structure may show the parent alone. The source made the active and inactive calls. No cut-off for these calls is given here. Bounds are passed on as bounds.

DNA topoisomerase 2-alpha (Homo sapiens), sequence (P11388 whole entry, the tested form may be a part): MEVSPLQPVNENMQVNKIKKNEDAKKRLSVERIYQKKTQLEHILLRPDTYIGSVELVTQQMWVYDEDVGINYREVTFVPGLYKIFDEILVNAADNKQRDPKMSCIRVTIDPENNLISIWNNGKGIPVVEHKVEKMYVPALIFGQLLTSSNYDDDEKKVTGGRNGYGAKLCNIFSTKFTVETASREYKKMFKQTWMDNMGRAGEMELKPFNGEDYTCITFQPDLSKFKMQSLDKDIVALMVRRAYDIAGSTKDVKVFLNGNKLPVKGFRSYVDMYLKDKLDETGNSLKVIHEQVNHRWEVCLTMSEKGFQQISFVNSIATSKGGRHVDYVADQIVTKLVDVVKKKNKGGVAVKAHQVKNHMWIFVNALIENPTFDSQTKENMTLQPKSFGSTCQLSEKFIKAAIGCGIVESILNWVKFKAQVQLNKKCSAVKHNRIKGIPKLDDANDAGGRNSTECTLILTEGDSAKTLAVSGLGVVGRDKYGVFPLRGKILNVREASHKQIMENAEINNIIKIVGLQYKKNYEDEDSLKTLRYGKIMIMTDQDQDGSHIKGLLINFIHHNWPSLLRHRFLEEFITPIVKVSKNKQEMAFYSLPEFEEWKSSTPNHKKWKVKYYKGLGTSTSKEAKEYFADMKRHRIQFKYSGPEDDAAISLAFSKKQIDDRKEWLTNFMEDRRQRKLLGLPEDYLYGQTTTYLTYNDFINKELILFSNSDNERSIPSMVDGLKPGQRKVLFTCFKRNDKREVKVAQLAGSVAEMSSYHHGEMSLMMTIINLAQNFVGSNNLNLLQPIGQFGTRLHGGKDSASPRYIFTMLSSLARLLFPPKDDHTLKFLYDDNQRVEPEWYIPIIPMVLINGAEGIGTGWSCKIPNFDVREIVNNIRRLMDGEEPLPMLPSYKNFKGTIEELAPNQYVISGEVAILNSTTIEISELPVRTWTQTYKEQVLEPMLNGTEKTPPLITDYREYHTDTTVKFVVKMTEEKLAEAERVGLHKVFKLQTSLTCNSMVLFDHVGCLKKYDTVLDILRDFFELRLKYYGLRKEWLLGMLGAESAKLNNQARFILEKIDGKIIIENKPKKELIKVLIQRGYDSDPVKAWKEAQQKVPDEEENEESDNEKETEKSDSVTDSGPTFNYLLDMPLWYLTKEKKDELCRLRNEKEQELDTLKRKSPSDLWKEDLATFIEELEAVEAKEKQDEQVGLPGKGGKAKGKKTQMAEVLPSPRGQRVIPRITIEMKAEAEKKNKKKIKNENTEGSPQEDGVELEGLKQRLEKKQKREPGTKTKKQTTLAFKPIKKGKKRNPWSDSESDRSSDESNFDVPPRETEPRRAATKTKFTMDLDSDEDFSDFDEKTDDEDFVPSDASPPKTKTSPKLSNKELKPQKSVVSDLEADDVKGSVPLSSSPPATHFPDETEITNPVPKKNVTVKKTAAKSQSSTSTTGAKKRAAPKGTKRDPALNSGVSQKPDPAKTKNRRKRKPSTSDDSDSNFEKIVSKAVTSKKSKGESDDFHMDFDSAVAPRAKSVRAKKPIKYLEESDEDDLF

In the case of `O=C1c2c(O)ccc(O)c2C(=O)c2c(NCCNCCO)ccc(NCCNCCO)c21` [MITOXANTRONE HYDROCHLORIDE], the IC50 was over 10000 nM with MCF7 [1]; 900 nM with LoVo [2]; 100 nM with MCF7 [3]; 1 µM in the assay on MCF7 [4]; 4.7 µM in the assay with MCF7 [5]; 4.5 µM at Nucleic Acid [6]. The IC50 in the assay with LoVo [7] came out at 100 nM.
On to `CN(C)CCNc1ccc2c3c(nn2CCN(C)C)-c2cnccc2C(=O)c13`, for which the IC50 is 1200 nM in the assay with MCF7 [1]; 3300 nM in the assay on LoVo [2]; 900 nM in the assay on MCF7 [3]; 4 µM in the assay on MCF7 [4]; 1 µM with MCF7 [5]; 6.8 µM at Nucleic Acid [6]. Further, in the assay with LoVo [7], the IC50 worked out at 1300 nM. Moreover, the inhibition result in assay [8] and in [9] was “Active” each time.
`C[N+](C)([O-])CCNc1ccc2c3c(nn2CC[N+](C)(C)[O-])-c2cnccc2C(=O)c13`: the IC50 with MCF7 [1] is 1300 nM; with LoVo [2], 1500 nM; in the assay on MCF7 [3] it was over 25000 nM; in the assay on MCF7 [4] it was 5 µM; in the assay with MCF7 [5] it was over 25 µM; in the assay on LoVo [7] it was over 25000 nM. Moreover, in assay [8], the inhibition entry was “Active”. For the same compound, in [10], the inhibition entry is “inactive”. The outcome in the assay on Nucleic Acid [11] and in the assay with Nucleic Acid [12] was inactive. In addition, the outcome with Nucleic Acid [13] and in the assay on Nucleic Acid [14] was Active.

As a reminder, the IC50 is the concentration that inhibits the measured activity by half.
